Data published in ChEMBL document CHEMBL4765245 (Eur J Med Chem, 2020).

How the values were obtained:
[1] = Genotoxicity in Escherichia coli PQ37 assessed as zone of inhibition at 10 mg/ml measured on day 3 by SOS-chromo0test relative to control; format: toxicity; conditions: 72 h, time 3 day
[2] = tested on: Coxsackievirus B3; assay: Antiviral activity against pleconaril-resistant Coxsackievirus B3 97927 11207M/I1092 mutant infected in human HeLa cell line assessed as inhibition of virus-induced cytopathic effect measured after 48 hrs by crystal violet uptake assay; format: functional, organism-based
Method in brief: (§1)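 HeLa Ohio monolayers, 2 days old and confluent, in MEM with 2% FCS. Serial half-log compound dilutions from 100 μM were added just before CVB3 infection. Activity was calculated per Pauwels against six cell and six virus controls; mean IC50 from ≥3 experiments.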

[3] = tested on: Coxsackievirus B3; assay: Antiviral activity against Coxsackievirus B3 Nancy infected in human HeLa cell line assessed as inhibition of virus-induced cytopathic effect measured after 48 hrs by crystal violet uptake assay; format: functional, organism-based; method in brief: as §1
[4] = tested on: HeLa; assay: (§2) Cytotoxicity against human HeLa cells assessed as reduction in cell viability incubated for 72 hrs measured by crystal violet based micro plate reader method; conditions: hela, 72 h
Method in brief: (§3)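 Two-day-old confluent HeLa Ohio monolayers exposed to half-log dilutions (100 μM downward) in 2% FCS medium for 72 h at 37 °C, 5% CO2. Cells fixed and stained with crystal violet/formalin, dye eluted with acidified citrate-ethanol, OD read at 550/630 nm. Viability expressed relative to six mock-treated controls; CC50 is the mean of at least 3 tests.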

[5] = tested on: rhinovirus B5; assay: Antiviral activity against Rhinovirus B5 infected in human HeLa cell line assessed as inhibition of virus-induced cytopathic effect measured after 72 hrs by crystal violet uptake assay; format: functional, organism-based
Method in brief: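 HeLa Ohio monolayers, 1 day old, in 2% FCS medium. Compound added as serial half-log dilutions from 100 μM immediately before rhinovirus infection. CPE read at 72 h by crystal violet staining, elution and OD 550/630 nm, with six cell and six virus controls per plate. Activity calculated per Pauwels; IC50 is the mean of at least 3 experiments.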

[6] = tested on: Coxsackievirus B3; assay: Antiviral activity against wild type Coxsackievirus B3 97927 infected in human HeLa cell line assessed as inhibition of virus-induced cytopathic effect measured after 48 hrs by crystal violet uptake assay; format: functional, organism-based; conditions: read-out: IC50
Method in brief: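 Coxsackievirus B3 infection of 2-day-old HeLa Ohio monolayers in 2% FCS medium. Half-log dilutions from 100 μM added just before infection; guanidine hydrochloride served as positive control. Antiviral activity calculated per Pauwels; IC50 is the mean of at least 3 separate tests.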

[7] = tested on: rhinovirus B14; assay: Antiviral activity against Rhinovirus B14 infected in human HeLa cell line assessed as inhibition of virus-induced cytopathic effect measured after 72 hrs by crystal violet uptake assay; format: functional, organism-based; conditions: Rhinovirus B, HeLa, 72 h; read-out: IC50
Method in brief: (§4)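 HeLa Ohio monolayers, 1 day old, in 2% FCS medium. Compound added as serial half-log dilutions from 100 μM immediately before rhinovirus infection. Activity calculated per Pauwels; IC50 is the mean of at least 3 experiments.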

[8] = tested on: Coxsackievirus B3; assay: Antiviral activity against pleconaril-resistant Coxsackievirus B3 97927 11207T/I1092 mutant infected in human HeLa cell line assessed as inhibition of virus-induced cytopathic effect measured after 48 hrs by crystal violet uptake assay; format: functional, organism-based; method in brief: as §1
[9] = tested on: rhinovirus A2; assay: Antiviral activity against Rhinovirus A2 infected in human HeLa cell line assessed as inhibition of virus-induced cytopathic effect measured after 72 hrs by crystal violet uptake assay; format: functional, organism-based; method in brief: as §4
[10] = Mutagenicity in Escherichia coli PQ37 at 10 mg/ml by SOS-chromotest; format: toxicity
[11] = tested on: Coxsackievirus B3; assay: Antiviral activity against pleconaril-resistant Coxsackievirus B3 97927 11207K/I1092 mutant infected in human HeLa cell line assessed as inhibition of virus-induced cytopathic effect measured after 48 hrs by crystal violet uptake assay; format: functional, organism-based; method in brief: as §1
[12] = as §2; conditions: HeLa cells; method in brief: as §3
[13] = Selectivity index, ratio of CC50 for human HeLa cells to IC50 for Rhinovirus B5 infected in HeLa cell line assessed as inhibition of virus-induced cytopathic effect; format: toxicity; conditions: read-out: Selectivity Index
[14] = Selectivity index, ratio of CC50 for human HeLa cells to IC50 for Rhinovirus B14 infected in HeLa cell line assessed as inhibition of virus-induced cytopathic effect; format: toxicity; conditions: read-out: Selectivity Index
[15] = Volume of distribution in Balb/c mouse at 100 mg/kg, IG measured upto 7 hrs by HPLC-MS method; format: ADME, organism-based; conditions: in vivo, po
Method in brief: (§5)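 Male BALB/c mice (~20 g), food withheld 1 h before and after dosing; single 100 mg/kg intragastric dose as suspension in 0.5% CMC with one drop Tween-80. Blood taken at 0.5, 1, 2, 3, 5, 7 h (3 animals per time point); plasma MeCN-precipitated, HPLC-MS (ESI positive). Non-compartmental analysis: AUC by trapezium with extrapolation; CL = dose/AUC; Vd = CL/kel.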

[16] = Selectivity index, ratio of CC50 for human HeLa cells to IC50 for pleconaril-resistant Coxsackievirus B3 97927 11207M/I1092 mutant infected in HeLa cell line assessed as inhibition of virus-induced cytopathic effect; format: toxicity; conditions: read-out: Selectivity Index
Method in brief: (§6)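 SI calculated as CC50/IC50. Cytotoxicity: 2-day-old confluent HeLa Ohio monolayers were exposed to half-log dilutions from 100 μM in 2% FCS MEM for 72 h at 37 °C, then crystal violet stained, eluted and read at 550/630 nm. Antiviral: compound added just before CVB3 infection of 2-day-old HeLa; CPE scored by crystal violet at 48 h (Pauwels formula). Means from ≥3 tests each.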

[17] = Selectivity index, ratio of CC50 for human HeLa cells to IC50 for Rhinovirus A2 infected in HeLa cell line assessed as inhibition of virus-induced cytopathic effect; format: toxicity; conditions: read-out: Selectivity Index
[18] = Selectivity index, ratio of CC50 for human HeLa cells to IC50 for Coxsackievirus B3 97927 wild type infected in HeLa cell line assessed as inhibition of virus-induced cytopathic effect; format: toxicity; conditions: read-out: Selectivity Index; method in brief: as §6
[19] = Selectivity index, ratio of CC50 for human HeLa cells to IC50 for pleconaril-resistant Coxsackievirus B3 97927 11207K/I1092 mutant infected in HeLa cell line assessed as inhibition of virus-induced cytopathic effect; format: toxicity; conditions: read-out: Selectivity Index; method in brief: as §6
[20] = Selectivity index, ratio of CC50 for human HeLa cells to IC50 for Coxsackievirus B3 Nancy infected in HeLa cell line assessed as inhibition of virus-induced cytopathic effect; format: toxicity; conditions: read-out: Selectivity Index; method in brief: as §6
[21] = Selectivity index, ratio of CC50 for human HeLa cells to IC50 for pleconaril-resistant Coxsackievirus B3 97927 11207T/I1092 mutant infected in HeLa cell line assessed as inhibition of virus-induced cytopathic effect; format: toxicity; conditions: read-out: Selectivity Index; method in brief: as §6
[22] = Clearance in Balb/c mouse at 100 mg/kg, IG measured upto 7 hrs by HPLC-MS method; format: ADME, organism-based; conditions: in vivo, po; method in brief: as §5
[23] = AUC (0 to infinity) in Balb/c mouse at 100 mg/kg, IG measured upto 7 hrs by HPLC-MS method; format: ADME, organism-based; design: route […], dose 100 mg/kg, time <=7; conditions: in vivo, po; method in brief: as §5
[24] = Elimination rate constant in Balb/c mouse at 100 mg/kg, IG measured upto 7 hrs by HPLC-MS method; format: ADME, organism-based; conditions: in vivo, po; method in brief: as §5
[25] = Enterovirus B, Nancy, HeLa, 48 h, read-out: IC50
[26] = Rhinovirus B, HeLa, 72 h, read-out: IC50
[27] = Enterovirus B, 97927, HeLa, 48 h
[28] = Rhinovirus A, HeLa, 72 h, read-out: IC50

CN(C)C(=O)c1cc(CCCOc2ccc(-c3noc(C(F)(F)F)n3)cc2[N+](=O)[O-])on1
inhibition zone (IZ) [1]: 0 mm | IC50 [2]: 1 nM | IC50 [3, 25]: 1660 nM | CC50 [4]: 22500 nM | IC50 [5, 26]: 7630 nM | IC50 [6, 27]: 3 nM | IC50 [7]: 280 nM | IC50 ([8]; read-out: IC50): 30 nM | IC50 [9, 28]: 670 nM | Activity [10]: Non-Toxic | IC50 ([11]; read-out: IC50): 6460 nM

CCOC(=O)c1cc(CCCOc2ccc(-c3noc(C(F)(F)F)n3)cc2C)on1
IC50 [2]: 610 nM | IC50 [3, 25]: 19000 nM | CC50 [4]: 35100 nM | IC50 [5]: Not Active | IC50 [6, 27]: 62 nM | IC50 [7]: 520 nM | IC50 ([8]; read-out: IC50): 1230 nM | IC50 [9]: Not Active | IC50 [11]: Not Active

CCOC(=O)c1cc(CCCOc2ccc(-c3noc(C(F)(F)F)n3)cn2)on1
IC50 [3]: Not Active | CC50 at 72 h [12]: > 100000 nM | IC50 [5]: Not Active | IC50 [6, 27]: 10300 nM | IC50 [7]: 1990 nM | IC50 [9]: Not Active

Cc1cc(-c2noc(C(F)(F)F)n2)cc(C)c1OCCCc1cc(C(=O)N(C)C)no1
inhibition zone (IZ) [1]: 0 mm | IC50 [2]: 30 nM | CC50 [4]: 13200 nM | IC50 [6, 27]: 20 nM | IC50 [7]: 120 nM | IC50 ([8]; read-out: IC50): 1010 nM | IC50 [9, 28]: 120 nM | Activity [10]: Non-Toxic | IC50 ([11]; read-out: IC50): 6330 nM

COc1cc(-c2noc(C(F)(F)F)n2)cc([N+](=O)[O-])c1OCCCc1cc(C(=O)N(C)C)no1
IC50 [2]: 880 nM | IC50 [3, 25]: 14500 nM | CC50 [4]: 25600 nM | IC50 [5]: Not Active | IC50 [6, 27]: 365 nM | IC50 [7]: 200 nM | IC50 ([8]; read-out: IC50): 840 nM | IC50 [9, 28]: 320 nM | IC50 [11]: Not Active

Cc1cc(-c2noc(C(F)(F)F)n2)ccc1OCCCc1cc(C(=O)N(C)C)no1
selectivity ratio [13]: 2.6 | selectivity ratio [14]: 149 | inhibition zone (IZ) [1]: 0 mm | IC50 [2]: 10 nM | IC50 [3, 25]: 2760 nM | Vd [15]: 1.52 L | selectivity ratio [16]: 1340 | CC50 [4]: 13400 nM | IC50 [5, 26]: 5250 nM | selectivity ratio [17]: 15.6 | IC50 [6, 27]: 20 nM | selectivity ratio [18]: 669 | IC50 [7]: 90 nM | selectivity ratio [19]: 2.8 | selectivity ratio [20]: 4.9 | IC50 ([8]; read-out: IC50): 10 nM | selectivity ratio [21]: 1340 | clearance [22]: 0.66 L/h | IC50 [9, 28]: 860 nM | Activity [10]: Non-Toxic | AUC [23]: 3015.5 ng·h/mL | Kel [24]: 0.4373 h⁻¹ | IC50 ([11]; read-out: IC50): 4790 nM

CN(C)C(=O)c1cc(CCCOc2ccc(-c3noc(C(F)(F)F)n3)cc2C(F)(F)F)on1
inhibition zone (IZ) [1]: 0 mm | IC50 [2]: 160 nM | IC50 [3, 25]: 2240 nM | CC50 [4]: 19200 nM | IC50 [5]: Not Active | IC50 [6]: 160 nM | IC50 [7]: 6760 nM | IC50 ([8]; read-out: IC50): 540 nM | IC50 [9, 28]: 320 nM | Activity [10]: Non-Toxic | IC50 ([11]; read-out: IC50): 7180 nM

CNC(=O)c1cc(CCCOc2c(C)cc(-c3noc(C(F)(F)F)n3)cc2C)on1
inhibition zone (IZ) [1]: 0 mm | IC50 [2]: 370 nM | CC50 [4]: > 100000 nM | IC50 [6, 27]: 60 nM | IC50 [7]: 20 nM | IC50 [8]: Not Active | IC50 [9, 28]: 200 nM | Activity [10]: Non-Toxic | IC50 [11]: Not Active
